This note sets out measurements from ChEMBL document CHEMBL1250442, “Inhibiting gene expression at transcription start sites in chromosomal DNA with antigene RNAs” (Nat Chem Biol, 2005).

SMILES strings stand for the structures. Calls of active or inactive are those of the source. The rule behind the calls is not given here.

The subject of assay [1] is T47D. In words: Inhibition of PR-B gene expression in human T47D cells at 25 nM by syber green assay in presence of 10 nM estradiol. The format is functional, cell-based.
The test system of assay [2] is T47D. In words: Inhibition of PR-A mRNA gene expression in human T47D cells at 100 nM by syber green assay. The format is functional. An outline of the steps: (§1)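 T47D cells plated at 80,000/well without antibiotics two days before Oligofectamine transfection with agRNA duplex (25 or 100 nM final); medium changed at 24 h, harvest day 5 unless stated otherwise. TRIzol total RNA; PR mRNA by real-time PCR with SYBR Green: 50 °C 2 min, 95 °C 10 min, 40 cycles 95 °C 15 s/60 °C 1 min.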

In assay [3] the test system is T47D. In words: Inhibition of PR-B gene expression in human T47D cells at 25 nM by syber green assay. The format is functional. The essentials:
as §1

For assay [4], the system named is T47D. Kind of assay: Inhibition of PR-B mRNA gene expression in human T47D cells at 100 nM by syber green assay. The format is functional. The essentials:
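T47D cells in RPMI-1640 with 10% FBS, NEAA, insulin, 37 °C, 5% CO2. Plated two days before transfection without antibiotics. Oligofectamine-mediated duplex RNA transfection at 100 nM final, medium changed at 24 h, harvest five days post-transfection. Total RNA extracted with TRIzol. hPR mRNA quantified by SYBR Green qPCR: 50 °C 2 min, 95 °C 10 min, then 40 cycles of 95 °C 15 s / 60 °C 1 min.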

For assay [5], the system named is T47D. Kind of assay: Inhibition of PR-A gene expression in human T47D cells at 25 nM by syber green assay in presence of 10 nM estradiol. The format is functional, cell-based.
Assay [6] concerns T47D. In words: Inhibition of PR-A gene expression in human T47D cells at 25 nM by syber green assay. The format is functional. An outline of the steps:
as §1

The term inhibition denotes how much of the control response was suppressed.

As to `Cc1cn(CC(=O)N(CCNC(=O)CN(CCNC(=O)CN(CCNC(=O)CN(CCNC(=O)CN(CCNC(=O)CN(CCNC(=O)CN(CCNC(=O)CN(CCNC(=O)CN(CCNC(=O)CN(CCNC(=O)CN(CCNC(=O)CN(CCNC(=O)CN(CCNC(=O)CN(CCNC(=O)CN(CCNC(=O)CN(CCNC(=O)CN(CCNC(=O)CN(CCNC(=O)CN(CCNC(=O)CN(CCNC(=O)CN(CCNC(=O)CN)C(=O)Cn2ccc(=O)[nH]c2=O)C(=O)Cn2ccc(N)nc2=O)C(=O)Cn2ccc(=O)[nH]c2=O)C(=O)Cn2cnc3c(=O)[nH]c(N)nc32)C(=O)Cn2cnc3c(=O)[nH]c(N)nc32)C(=O)Cn2ccc(N)nc2=O)C(=O)Cn2ccc(N)nc2=O)C(=O)Cn2cnc3c(N)ncnc32)C(=O)Cn2cnc3c(=O)[nH]c(N)nc32)C(=O)Cn2ccc(=O)[nH]c2=O)C(=O)Cn2ccc(N)nc2=O)C(=O)Cn2ccc(N)nc2=O)C(=O)Cn2cnc3c(N)ncnc32)C(=O)Cn2ccc(N)nc2=O)C(=O)Cn2cnc3c(N)ncnc32)C(=O)Cn2cnc3c(=O)[nH]c(N)nc32)C(=O)Cn2ccc(N)nc2=O)C(=O)Cn2ccc(=O)[nH]c2=O)C(=O)Cn2cnc3c(=O)[nH]c(N)nc32)C(=O)Cn2cc(C)c(=O)[nH]c2=O)CC(=O)O)c(=O)[nH]c1=O`, the inhibition entry in assay [1] and in assay [5] was “Active” in each case. In addition, the figures for the inhibition at 0.1 µM in assay [2] and in assay [4] were 97% and 100%, respectively. Moreover, the inhibition at 0.025 µM in assay [3] came to 50%; in assay [6] it was 38%.

`Cc1cn(CC(=O)N(CCNC(=O)CN(CCNC(=O)CN(CCNC(=O)CN(CCNC(=O)CN(CCNC(=O)CN(CCNC(=O)CN(CCNC(=O)CN(CCNC(=O)CN(CCNC(=O)CN(CCNC(=O)CN(CCNC(=O)CN(CCNC(=O)CN(CCNC(=O)CN(CCNC(=O)CN(CCNC(=O)CN(CCNC(=O)CN(CCNC(=O)CN(CCNC(=O)CN(CCNC(=O)CN(CCNC(=O)CN)C(=O)Cn2cnc3c(N)ncnc32)C(=O)Cn2cnc3c(=O)[nH]c(N)nc32)C(=O)Cn2cnc3c(=O)[nH]c(N)nc32)C(=O)Cn2ccc(N)nc2=O)C(=O)Cn2cnc3c(=O)[nH]c(N)nc32)C(=O)Cn2ccc(=O)[nH]c2=O)C(=O)Cn2ccc(=O)[nH]c2=O)C(=O)Cn2cnc3c(=O)[nH]c(N)nc32)C(=O)Cn2ccc(=O)[nH]c2=O)C(=O)Cn2ccc(=O)[nH]c2=O)C(=O)Cn2cnc3c(N)ncnc32)C(=O)Cn2cnc3c(=O)[nH]c(N)nc32)C(=O)Cn2cnc3c(N)ncnc32)C(=O)Cn2cnc3c(N)ncnc32)C(=O)Cn2cnc3c(N)ncnc32)C(=O)Cn2cnc3c(=O)[nH]c(N)nc32)C(=O)Cn2ccc(N)nc2=O)C(=O)Cn2ccc(=O)[nH]c2=O)C(=O)Cn2cnc3c(=O)[nH]c(N)nc32)CC(=O)NCCN(CC(=O)NCC(=O)O)C(=O)Cn2cc(C)c(=O)[nH]c2=O)c(=O)[nH]c1=O`: the inhibition entry in assay [1] and in assay [5] was “Active” each time. In addition, the results for the inhibition at 0.1 µM in assay [2] and in assay [4] were 80% and 99%, respectively. The inhibition at 0.025 µM worked out at 73% in assay [3] and 57% in assay [6].

As for `Cc1cn(CC(=O)N(CCNC(=O)CN(CCNC(=O)CN(CCNC(=O)CN(CCNC(=O)CN(CCNC(=O)CN(CCNC(=O)CN(CCNC(=O)CN(CCNC(=O)CN(CCNC(=O)CN(CCNC(=O)CN(CCNC(=O)CN(CCNC(=O)CN(CCNC(=O)CN(CCNC(=O)CN(CCNC(=O)CN(CCNC(=O)CN(CCNC(=O)CN(CCNC(=O)CN(CCNC(=O)CN(CCNC(=O)CN)C(=O)Cn2cnc3c(=O)[nH]c(N)nc32)C(=O)Cn2cnc3c(=O)[nH]c(N)nc32)C(=O)Cn2cnc3c(=O)[nH]c(N)nc32)C(=O)Cn2ccc(N)nc2=O)C(=O)Cn2ccc(N)nc2=O)C(=O)Cn2ccc(=O)[nH]c2=O)C(=O)Cn2ccc(N)nc2=O)C(=O)Cn2ccc(N)nc2=O)C(=O)Cn2ccc(N)nc2=O)C(=O)Cn2ccc(=O)[nH]c2=O)C(=O)Cn2cnc3c(N)ncnc32)C(=O)Cn2cnc3c(=O)[nH]c(N)nc32)C(=O)Cn2cnc3c(N)ncnc32)C(=O)Cn2cnc3c(=O)[nH]c(N)nc32)C(=O)Cn2cnc3c(=O)[nH]c(N)nc32)C(=O)Cn2cnc3c(N)ncnc32)C(=O)Cn2cnc3c(=O)[nH]c(N)nc32)C(=O)Cn2cnc3c(=O)[nH]c(N)nc32)C(=O)Cn2cnc3c(N)ncnc32)CC(=O)NCCN(CC(=O)NCC(=O)O)C(=O)Cn2cc(C)c(=O)[nH]c2=O)c(=O)[nH]c1=O`, the inhibition result in assay [1] and in assay [5] was “Active” throughout. In addition, the inhibition at 0.1 µM in assay [2] and in assay [4] was below 20% throughout. Besides, the inhibition at 0.025 µM in assay [3] and in assay [6] was below 20% throughout.

As to `Cc1cn(CC(=O)N(CCNC(=O)CN(CCNC(=O)CN(CCNC(=O)CN(CCNC(=O)CN(CCNC(=O)CN(CCNC(=O)CN(CCNC(=O)CN(CCNC(=O)CN(CCNC(=O)CN(CCNC(=O)CN(CCNC(=O)CN(CCNC(=O)CN(CCNC(=O)CN(CCNC(=O)CN(CCNC(=O)CN(CCNC(=O)CN(CCNC(=O)CN(CCNC(=O)CN(CCNC(=O)CN(CCNC(=O)CN)C(=O)Cn2ccc(N)nc2=O)C(=O)Cn2cnc3c(=O)[nH]c(N)nc32)C(=O)Cn2ccc(=O)[nH]c2=O)C(=O)Cn2ccc(=O)[nH]c2=O)C(=O)Cn2cnc3c(=O)[nH]c(N)nc32)C(=O)Cn2ccc(=O)[nH]c2=O)C(=O)Cn2ccc(=O)[nH]c2=O)C(=O)Cn2cnc3c(N)ncnc32)C(=O)Cn2cnc3c(=O)[nH]c(N)nc32)C(=O)Cn2cnc3c(N)ncnc32)C(=O)Cn2cnc3c(N)ncnc32)C(=O)Cn2cnc3c(N)ncnc32)C(=O)Cn2cnc3c(=O)[nH]c(N)nc32)C(=O)Cn2ccc(N)nc2=O)C(=O)Cn2ccc(=O)[nH]c2=O)C(=O)Cn2cnc3c(=O)[nH]c(N)nc32)C(=O)Cn2ccc(=O)[nH]c2=O)C(=O)Cn2ccc(N)nc2=O)C(=O)Cn2ccc(=O)[nH]c2=O)CC(=O)NCCN(CC(=O)NCC(=O)O)C(=O)Cn2cc(C)c(=O)[nH]c2=O)c(=O)[nH]c1=O`, the inhibition entry in assay [1] and in assay [5] was “Active” each time. The inhibition at 0.1 µM in assay [2] was 29%; in assay [4], 26%. Also, the inhibition at 0.025 µM in assay [3] and in assay [6] was below 20% in each case.

On to `Cc1cn(CC(=O)N(CCNC(=O)CN(CCNC(=O)CN(CCNC(=O)CN(CCNC(=O)CN(CCNC(=O)CN(CCNC(=O)CN(CCNC(=O)CN(CCNC(=O)CN(CCNC(=O)CN(CCNC(=O)CN(CCNC(=O)CN(CCNC(=O)CN(CCNC(=O)CN(CCNC(=O)CN(CCNC(=O)CN(CCNC(=O)CN(CCNC(=O)CN(CCNC(=O)CN(CCNC(=O)CN(CCNC(=O)CN)C(=O)Cn2cnc3c(N)ncnc32)C(=O)Cn2cnc3c(=O)[nH]c(N)nc32)C(=O)Cn2cnc3c(N)ncnc32)C(=O)Cn2cnc3c(=O)[nH]c(N)nc32)C(=O)Cn2cnc3c(=O)[nH]c(N)nc32)C(=O)Cn2cnc3c(N)ncnc32)C(=O)Cn2cnc3c(=O)[nH]c(N)nc32)C(=O)Cn2cnc3c(=O)[nH]c(N)nc32)C(=O)Cn2cnc3c(N)ncnc32)C(=O)Cn2cnc3c(=O)[nH]c(N)nc32)C(=O)Cn2cnc3c(=O)[nH]c(N)nc32)C(=O)Cn2ccc(N)nc2=O)C(=O)Cn2cnc3c(=O)[nH]c(N)nc32)C(=O)Cn2ccc(=O)[nH]c2=O)C(=O)Cn2ccc(=O)[nH]c2=O)C(=O)Cn2cnc3c(=O)[nH]c(N)nc32)C(=O)Cn2ccc(=O)[nH]c2=O)C(=O)Cn2ccc(=O)[nH]c2=O)C(=O)Cn2cnc3c(N)ncnc32)CC(=O)NCCN(CC(=O)NCC(=O)O)C(=O)Cn2cc(C)c(=O)[nH]c2=O)c(=O)[nH]c1=O`, for which the inhibition result in assay [1] and in assay [5] was “Active” throughout. The inhibition at 0.1 µM in assay [2] and in assay [4] was below 20% each time. The inhibition at 0.025 µM in assay [3] and in assay [6] was below 20% in each case.
